Calls of active or inactive are those of the source. No cut-off for these calls is given here.
What was measured:
Mus musculus [1] = assay: Analgesic activity in sc dosed mouse by hot-plate assay; type: functional
Procedure, shortened: (§1)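 Mice dosed subcutaneously with compounds as water-soluble salts. ED50 in mg/kg, with 95% confidence limits from probit analysis. Overt toxicity was also noted at the doses given.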

Mus musculus [2] = assay: Toxicity in mouse at 40 mg/kg, sc; type: organism-based; set-up: dose 40 mg/kg, route subcutaneous; settings: in vivo
Procedure, shortened: (§2)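 Toxic signs were recorded in mice during analgesic testing after subcutaneous doses of the compounds, given as water-soluble salts.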

Mus musculus [3] = assay: Analgesic activity in sc dosed mouse by Nilsen method; type: functional; procedure, shortened: as §1
[4] = target: Opioid receptor (Rattus norvegicus) (UniProt P33533+P34975+P33535); settings: Brain
Mus musculus [5] = assay: Toxicity in mouse at 50 mg/kg, sc; type: organism-based; set-up: dose 50 mg/kg, route subcutaneous; settings: in vivo; procedure, shortened: as §2
Mus musculus [6] = assay: Analgesic activity in mouse at 20 mg/kg, sc by hot-plate assay; type: functional, organism-based; set-up: dose 20 mg/kg
Procedure, shortened: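 Mouse hot-plate analgesia test. Compounds were given subcutaneously as water-soluble salts. ED50 values carry 95% confidence limits from probit analysis.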

Mus musculus [7] = assay: Toxicity in mouse at 60 mg/kg, sc; type: organism-based; set-up: dose 60 mg/kg, route subcutaneous; settings: in vivo; procedure, shortened: as §2
Mus musculus [8] = assay: Toxicity in mouse at 20 mg/kg, sc; type: organism-based; set-up: dose 20 mg/kg, route subcutaneous; settings: in vivo; procedure, shortened: as §2
Mus musculus [9] = assay: Analgesic activity in sc dosed mouse by tail-flick assay; type: functional
Mus musculus [10] = assay: Analgesic activity in sc dosed mouse assessed as inhibition of p-phenylquinone-induced abdominal-stretching; type: functional
Mus musculus [11] = assay: Analgesic activity in mouse at 10 mg/kg, sc by tail-flick assay; type: functional, organism-based; set-up: dose 10 mg/kg
Mus musculus [12] = assay: Analgesic activity in mouse assessed as inhibition of p-phenylquinone-induced abdominal-stretching at 10 mg/kg, sc; type: functional, organism-based; set-up: dose 10 mg/kg
Procedure, shortened: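 Mice were dosed subcutaneously with test compounds as water-soluble salts and then run in the tail-flick assay and in the p-phenylquinone-induced abdominal-stretching (PPQ) assay.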

Rhesus monkey [13] = assay: Toxicity in monkey assessed as retching at 12 mg/kg administered as single dose; type: organism-based, Macaca mulatta; set-up: dose 12 mg/kg; settings: in vivo
Mus musculus [14] = assay: Toxicity in mouse at 30 mg/kg, sc; type: organism-based; set-up: dose 30 mg/kg, route subcutaneous; settings: in vivo; procedure, shortened: as §2
Rhesus monkey [15] = assay: Toxicity in nonwithdrawn monkey assessed as mild CNS depression at 6 mg/kg administered as single dose; type: organism-based, Macaca mulatta; set-up: dose 6 mg/kg; settings: in vivo
Rhesus monkey [16] = assay: Toxicity in monkey assessed as increase in severity of abstinence signs at 6 mg/kg administered as single dose; type: organism-based, Macaca mulatta; set-up: dose 6 mg/kg; settings: in vivo
Procedure, shortened: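 Rhesus monkeys were used in single-dose suppression tests for physical dependence. The compound was given at 6.0 mg/kg and the severity of abstinence signs was scored.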

Rhesus monkey [17] = assay: Toxicity in monkey assessed as increased respiration at 12 mg/kg administered as single dose; type: organism-based, Macaca mulatta; set-up: dose 12 mg/kg; settings: in vivo
Rhesus monkey [18] = assay: Toxicity in monkey assessed as piloerection at 12 mg/kg administered as single dose; type: organism-based, Macaca mulatta; set-up: dose 12 mg/kg; settings: in vivo
Rhesus monkey [19] = assay: Toxicity in nonwithdrawn monkey assessed as mild abstinence signs at 6 mg/kg administered as single dose; type: organism-based, Macaca mulatta; set-up: dose 6 mg/kg; settings: in vivo
Rhesus monkey [20] = assay: Toxicity in monkey assessed as morphine-like dependence liability; type: organism-based, Macaca mulatta; settings: in vivo
Procedure, shortened: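 Physical dependence liability of the morphine type was assessed in Rhesus monkeys.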

Rhesus monkey [21] = assay: Toxicity in monkey assessed as tremors at 12 mg/kg administered as single dose; type: organism-based, Macaca mulatta; set-up: dose 12 mg/kg; settings: in vivo

Sequence of Opioid receptor (Rattus norvegicus) (P33533 whole entry, looked up): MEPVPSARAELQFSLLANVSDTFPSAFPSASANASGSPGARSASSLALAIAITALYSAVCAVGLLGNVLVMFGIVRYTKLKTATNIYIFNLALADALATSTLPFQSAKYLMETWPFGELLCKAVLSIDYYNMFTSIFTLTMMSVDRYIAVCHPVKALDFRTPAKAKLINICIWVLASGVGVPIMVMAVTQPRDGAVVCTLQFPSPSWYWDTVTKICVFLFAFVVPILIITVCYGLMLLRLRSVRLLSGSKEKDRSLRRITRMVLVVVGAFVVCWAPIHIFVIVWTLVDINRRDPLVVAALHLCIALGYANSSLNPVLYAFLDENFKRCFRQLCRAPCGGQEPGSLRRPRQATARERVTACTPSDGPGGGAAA
Sequence of Opioid receptor (Rattus norvegicus) (P33535 whole entry, looked up): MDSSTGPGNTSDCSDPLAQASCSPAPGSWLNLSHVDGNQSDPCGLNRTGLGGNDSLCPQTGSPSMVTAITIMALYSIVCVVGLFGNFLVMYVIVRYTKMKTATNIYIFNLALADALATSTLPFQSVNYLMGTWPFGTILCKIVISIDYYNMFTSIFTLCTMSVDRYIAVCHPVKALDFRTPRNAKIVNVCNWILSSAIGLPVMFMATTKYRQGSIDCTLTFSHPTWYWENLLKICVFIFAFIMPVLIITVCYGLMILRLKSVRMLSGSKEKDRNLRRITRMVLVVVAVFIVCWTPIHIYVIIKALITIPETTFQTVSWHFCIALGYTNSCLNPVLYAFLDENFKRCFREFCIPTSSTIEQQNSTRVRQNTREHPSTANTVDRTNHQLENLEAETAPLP
Sequence of Opioid receptor (Rattus norvegicus) (P34975 whole entry, looked up): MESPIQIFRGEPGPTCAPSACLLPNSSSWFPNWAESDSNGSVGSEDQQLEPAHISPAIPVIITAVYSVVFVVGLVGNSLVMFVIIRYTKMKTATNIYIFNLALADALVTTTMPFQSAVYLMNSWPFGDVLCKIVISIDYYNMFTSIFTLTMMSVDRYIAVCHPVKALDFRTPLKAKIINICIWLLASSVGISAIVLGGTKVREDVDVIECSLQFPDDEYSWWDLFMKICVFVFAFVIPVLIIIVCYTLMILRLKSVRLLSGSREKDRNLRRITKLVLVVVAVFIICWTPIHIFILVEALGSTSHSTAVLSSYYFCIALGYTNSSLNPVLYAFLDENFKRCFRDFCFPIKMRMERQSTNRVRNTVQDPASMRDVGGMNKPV

Compound: CN1CCC(OC(=O)c2cnc3ccccc3n2)CC1
- ED50 (Mus musculus [1]): inactive

Compound: CN1CCC(OC(=O)c2ccc3ncccc3c2)CC1.Cl
- Activity (Mus musculus [2]): Non-toxic
- ED50 (Mus musculus [1]): 9.3 mg/kg
- ED50 (Mus musculus [3]): 29.7 mg/kg
- ED50 [4]: > 100 µM
- Activity (Mus musculus [5]): Toxic

Compound: CN1CCC(OC(=O)c2cccs2)CC1.Cl
- Activity (Mus musculus [2]): Non-toxic
- ED50 (Mus musculus [1]): 13.3 mg/kg
- ED50 (Mus musculus [3]): inactive
- ED50 [4]: > 100 µM

Compound: Cc1c(C(=O)OC2CCN(C)CC2)c(C)n(C)c1C
- Activity (Mus musculus [6]): Active

Compound: CCOC(=O)C1(c2ccccc2)CCN(C)CC1
- ED50 [4]: 0.7 µM

Compound: Cc1ccc(C(=O)OC2CCN(C)CC2)s1
- ED50 (Mus musculus [1]): inactive

Compound: CN1CCC(OC(=O)c2cnc3ccccc3c2)CC1.Cl
- ED50 (Mus musculus [1]): 11.2 mg/kg
- Activity (Mus musculus [7]): Non-toxic

Compound: Cc1ccc(C(=O)OC2CCN(C)CC2)cc1C
- Activity (Mus musculus [6]): Active

Compound: CN1CCC(OC(=O)c2ccoc2)CC1.O=C(O)/C=C\C(=O)O
- ED50 (Mus musculus [1]): 27.9 mg/kg

Compound: CN1CCC(OC(=O)c2ccc(Br)o2)CC1.Cl
- ED50 (Mus musculus [1]): 17.7 mg/kg

Compound: Cc1[nH]c(C)c(C(=O)OC2CCN(C)CC2)c1C
- Activity (Mus musculus [8]): Non-toxic
- ED50 (Mus musculus [9]): 15.1 mg/kg
- ED50 (Mus musculus [10]): 15.1 mg/kg
- ED50 [4]: 1 µM
- Activity (Mus musculus [11]): Active
- Activity (Mus musculus [12]): Active

Compound: Cc1[nH]c(C)c(C(=O)OC2CCCN(C)C2)c1C (stereo not given)
- ED50 (Mus musculus [1]): inactive

Compound: CN1CCC(OC(=O)c2ccc3c(c2)OCO3)CC1.Cl
- Activity (Rhesus monkey [13]): Toxic
- Activity (Mus musculus [14]): Non-toxic
- ED50 [4]: 30 µM
- Activity (Rhesus monkey [15]): Toxic
- Activity (Rhesus monkey [16]): Toxic
- Activity (Rhesus monkey [17]): Toxic
- Activity (Rhesus monkey [18]): Toxic
- Activity (Rhesus monkey [19]): Toxic
- Activity (Rhesus monkey [20]): Non-toxic
- Activity (Rhesus monkey [21]): Toxic

Compound: CN1CCC(OC(=O)c2ccncc2)CC1.O=C(O)/C=C\C(=O)O
- ED50 (Mus musculus [1]): 44.2 mg/kg

Compound: CN1CCCC(COC(=O)c2ccc3c(c2)OCO3)C1.Cl (stereo not given)
- ED50 (Mus musculus [1]): 22.7 mg/kg

Compound: CN1CCC(OC(=O)C2c3ccccc3Oc3ccccc32)CC1.Cl
- ED50 (Mus musculus [1]): 35 mg/kg

Compound: CN1CCC(OC(=O)c2ccco2)CC1.O=C(O)/C=C\C(=O)O
- ED50 (Mus musculus [1]): 12.5 mg/kg
- Activity (Mus musculus [5]): Non-toxic

Source: ChEMBL document CHEMBL3272222, “Heterocyclic and piperonylic acid esters of 1-methyl-4-piperidinol as analgesics” (J Med Chem, 1977)
